The test system of one experiment is Plasmodium falciparum. The experiment in a line: Antiplasmodial activity against Plasmodium falciparum FcBR. In kind it is functional, organism-based. To be noted: FCBR/Columbia. In a few lines:
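Synchronized ring-stage parasites (strain FCBR) grown in human RBC (A Rh+), RPMI 1640 with 25 mM HEPES, 20 mM bicarbonate, 0.5% AlbuMAX I, 2.5% hematocrit, 37 °C under 94% N₂/1% O₂/5% CO₂; plated at 1% parasitemia with compounds (DMSO stock diluted 10-fold in 50% ethanol), 100–0.0488 µM, in quadruplicate; 50% ethanol as negative control; dose-dependent effect on development quantified.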

Experiment [1] in a line: Inhibition of Plasmodium falciparum falcipain-2. In a few lines:
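Recombinant FP-2 in 100 mM sodium acetate pH 5.5, 10 mM DTT, substrate Cbz-Phe-Arg-AMC; reversibility screen at 100 µM with E-64 control, then continuous progress-curve assays with 0–100 µM inhibitor; fluorescence ex 365/em 460 nm; run twice; Ki from Dixon plot, corrected to zero substrate using Km 21.5 µM.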

Another experiment has as its target Rhodesain (Trypanosoma brucei rhodesiense, UniProt Q95PM0). The experiment in a line: Inhibition of Trypanosoma brucei rhodesiense rhodesain. In a few lines:
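Continuous fluorometric progress-curve assay in 100 mM sodium acetate, pH 5.5, with 10 mM DTT. Substrate is Cbz-Phe-Arg-AMC (40 or 10, depending on enzyme). Inhibitors come from DMSO stocks, at increasing concentrations up to 100. AMC read at ex 365/em 460 nm, each assay run twice. Kiapp is taken from a Dixon plot and corrected to zero substrate with Km to give Ki.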

In the next experiment the target is Cathepsin B (Homo sapiens, UniProt P07858). Kind of experiment: Inhibition of human cathepsin B.
The next experiment has as its target Procathepsin L (Homo sapiens, UniProt P07711). The experiment in a line: Inhibition of human cathepsin L.

Where only a bound is given, the exact number is not on record here.

Procathepsin L, sequence (P07711 whole entry): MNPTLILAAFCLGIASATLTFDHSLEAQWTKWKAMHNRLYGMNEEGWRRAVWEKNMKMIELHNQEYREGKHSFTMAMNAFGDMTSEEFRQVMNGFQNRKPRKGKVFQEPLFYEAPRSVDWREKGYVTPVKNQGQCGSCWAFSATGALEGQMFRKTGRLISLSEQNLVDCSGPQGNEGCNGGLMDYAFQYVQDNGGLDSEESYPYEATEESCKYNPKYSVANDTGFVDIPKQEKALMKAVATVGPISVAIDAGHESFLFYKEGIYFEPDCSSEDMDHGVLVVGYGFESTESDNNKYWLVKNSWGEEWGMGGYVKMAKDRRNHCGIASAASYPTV
Rhodesain, sequence (Q95PM0 whole entry): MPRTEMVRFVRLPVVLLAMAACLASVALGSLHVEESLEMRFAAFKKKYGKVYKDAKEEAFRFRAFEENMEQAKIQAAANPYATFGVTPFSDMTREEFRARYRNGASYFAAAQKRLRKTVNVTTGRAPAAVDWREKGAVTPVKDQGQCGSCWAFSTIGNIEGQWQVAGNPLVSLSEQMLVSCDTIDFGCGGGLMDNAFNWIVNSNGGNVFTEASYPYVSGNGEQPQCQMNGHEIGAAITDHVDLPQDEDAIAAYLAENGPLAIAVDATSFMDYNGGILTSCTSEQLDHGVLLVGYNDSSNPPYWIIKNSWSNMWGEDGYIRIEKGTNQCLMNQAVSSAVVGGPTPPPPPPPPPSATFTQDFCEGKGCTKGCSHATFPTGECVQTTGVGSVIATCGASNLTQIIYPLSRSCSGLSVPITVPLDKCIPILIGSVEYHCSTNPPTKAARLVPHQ

What is called IC50 is the concentration that gives 50% inhibition. The Ki is the dissociation constant of the complex between target and ligand, obtained from inhibition or displacement. As to `COc1ccc(-c2c3cc4c(cc3cc(=O)n2NC(=O)Nc2ccc(C(C)=O)cc2)OCO4)cc1`, the IC50 in the experiment with Plasmodium falciparum is 11.8 µM. Also, the inhibition constant (Ki) in experiment [1] is 5.9 µM; on Rhodesain (read-out: Ki) it was 14 µM; on Cathepsin B (read-out: Ki), 3.7 µM; on Procathepsin L, 2.1 µM.
In the same order, the values of `COc1ccc(-c2c3cc4c(cc3cc(=O)n2NC(=O)OC(C)(C)C)OCO4)cc1` are 7.7 µM, 24.4 µM, 19.4 µM, 7.5 µM and 4.1 µM.
Regarding `COc1ccc(-c2c3cc(OCc4ccccc4)c(OCc4ccccc4)cc3cc(=O)n2N)cc1`, the IC50 with Plasmodium falciparum is 16.9 µM. Moreover, the inhibition constant (Ki) in experiment [1] is 2.3 µM; on Rhodesain (read-out: Ki), 4 µM; at Cathepsin B (read-out: Ki) it was 3.3 µM; at Procathepsin L, 4.2 µM.
On to `COc1ccc(-c2c3cc(OC)c(OC)cc3cc(=O)n2NC(=O)OC(C)(C)C)cc1`, for which, in the experiment on Plasmodium falciparum, the IC50 amounted to 9.3 µM. The Ki was 40.3 µM in experiment [1], “Not Active” at Rhodesain, “Not Active” at Cathepsin B and 39.7 µM at Procathepsin L.
Take `Cc1cc2cc3c(cc2c(-c2ccc(N)cc2)n1)OCO3`: in the experiment on Plasmodium falciparum, 38.8 µM corresponded to half-maximal inhibition (IC50). Moreover, the Ki in experiment [1] is 7.3 µM; at Rhodesain (read-out: Ki), 19.4 µM; at Cathepsin B (read-out: Ki), 6.9 µM; at Procathepsin L it was 8.7 µM.
Molecule `COc1ccc(-c2c3cc4c(cc3cc(=O)n2NC(=O)Nc2ccc(SC)cc2)OCO4)cc1` registered a half-inhibitory concentration (IC50) in the experiment with Plasmodium falciparum greater than 100 µM. Further, the inhibition constant Ki in experiment [1] is 6.5 µM; at Rhodesain (read-out: Ki), 18.7 µM; at Cathepsin B (read-out: Ki) it was 4 µM; on Procathepsin L it was 0.85 µM.
The matching figures for `CCOC(=O)Nn1c(-c2ccc(OC)cc2)c2cc3c(cc2cc1=O)OCO3`: 8.4 µM, 62.7 µM, 9.4 µM, 16.7 µM and 7.7 µM.
In the same order, the values of `CC(=O)Oc1cc2cc3c(cc2c(-c2ccc(N)cc2)n1)OCO3` are 58.8 µM, 19.7 µM, 38.3 µM, 6.7 µM and 13.6 µM.
On to `COc1ccc(-c2c3cc4c(cc3cc(=O)n2N)OCO4)cc1`, for which half-maximal inhibition with Plasmodium falciparum (IC50) was put at 25.5 µM. Further, the inhibition constant Ki in experiment [1] is 15 µM; on Rhodesain (read-out: Ki), 6.3 µM; at Cathepsin B (read-out: Ki), 16.3 µM; on Procathepsin L, 7 µM.
Consider `CC(C)C[C@H](NC(=O)[C@H]1O[C@@H]1C(=O)O)C(=O)NCCCCN=C(N)N` [E-64], for which the Ki was 0.29 µM in experiment [1] and 16 µM at Cathepsin B (read-out: Ki).

Source of the values: ChEMBL document CHEMBL1152574, “Novel 2H-isoquinolin-3-ones as antiplasmodial falcipain-2 inhibitors” (Bioorg Med Chem, 2009).
